{"source": "ChEMBL document CHEMBL4177758", "about": "“Rational Drug Design of Topically Administered Caspase 1 Inhibitors for the Treatment of Inflammatory Acne” (J Med Chem, 2018)", "key": {"Caspase-1 [1]": {"target": "T1, Caspase-1 (Homo sapiens, UniProt P29466)", "T1 sequence (P29466 whole entry)": "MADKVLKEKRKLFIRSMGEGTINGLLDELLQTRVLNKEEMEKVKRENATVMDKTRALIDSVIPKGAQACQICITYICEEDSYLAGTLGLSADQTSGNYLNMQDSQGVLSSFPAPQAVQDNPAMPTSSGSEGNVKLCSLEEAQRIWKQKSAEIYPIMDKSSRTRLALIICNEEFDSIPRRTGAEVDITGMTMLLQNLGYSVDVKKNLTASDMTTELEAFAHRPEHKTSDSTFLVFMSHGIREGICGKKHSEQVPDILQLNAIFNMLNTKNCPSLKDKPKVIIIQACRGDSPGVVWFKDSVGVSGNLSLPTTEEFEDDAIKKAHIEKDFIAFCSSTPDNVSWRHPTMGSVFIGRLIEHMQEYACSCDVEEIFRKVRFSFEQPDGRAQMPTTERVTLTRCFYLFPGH", "assay": "Inhibition of human recombinant caspase-1 using AC-WEHD-AMC as substrate at Km after 20 mins by fluorescence assay", "details": "read-out: IC50"}, "[2]": {"assay": "Lipophilicity, log D of the compound at pH 6.5 by chromatographic method", "format": "physicochemical", "details": "buffer", "outline": "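Chromatographic lipophilicity at pH 6.5, converted to ChromLogD = CHI × 0.0857 − 2.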"}, "Caspase-1 [3]": {"target": "T1, Caspase-1", "assay": "Inhibition of caspase-1 in human THP1 cells assessed as decrease in LPS-induced IL-1beta secretion after overnight incubation by sandwich immunoassay", "format": "cell-based"}, "[4]": {"assay": "Chemical stability in 96% ethanol assessed as parent compound recovery at 23 degC after 3 months", "format": "physicochemical", "details": "read-out: Drug recovery", "outline": "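Compounds bearing the aspartyl aldehyde warhead are held in 96% ethanol at 23 °C and assayed as percent of parent compound recovered. Readings taken after 4 weeks are projected to 12 weeks with best-fit kinetic-order equations. Tautomers and potential stereoisomers are counted as parent.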"}, "[5]": {"assay": "Phototoxicity in NHEK assessed as decrease in cell viability after 24 hrs in presence of UV light by neutral red uptake assay", "details": "human", "outline": "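Keratinocyte neutral red uptake assay adapted from the OECD 432 3T3 NRU test. Cells are irradiated with a simulated daily UV dose of 6 J/cm², and viability is read after 24 h exposure to compound.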"}, "Caspase-3": {"target": "T2, Caspase-3 (Homo sapiens, UniProt P42574)", "T2 sequence (P42574 whole entry)": "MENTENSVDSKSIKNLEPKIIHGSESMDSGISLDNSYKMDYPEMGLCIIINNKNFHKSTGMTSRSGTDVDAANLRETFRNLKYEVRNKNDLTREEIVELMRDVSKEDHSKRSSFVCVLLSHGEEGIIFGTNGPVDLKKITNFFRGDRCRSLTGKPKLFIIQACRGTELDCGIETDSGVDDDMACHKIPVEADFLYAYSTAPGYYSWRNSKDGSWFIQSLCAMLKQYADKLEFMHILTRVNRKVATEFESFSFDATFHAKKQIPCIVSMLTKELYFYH", "assay": "Inhibition of human recombinant caspase-3 using Ac-DEVD-AMC as substrate at Km after 20 mins by fluorescence assay", "outline": "(§1)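 Human recombinant caspases in pH 7.4 HEPES buffer (100 mM NaCl, 0.1% CHAPS, 1 mM EDTA, 10% glycerol, 10 mM DTT), each with its own AMC substrate at a final concentration equal to its Km. Compounds tested at 10 000–0.04 nM in 1% DMSO. Enzyme level is set to convert under 20% of substrate in 20 min, or 2 h depending on activity, at room temperature. AMC read at 340/450 nm; IC50 from a four-parameter logistic fit.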"}, "Caspase-5": {"target": "T3, Caspase-5 (Homo sapiens, UniProt P51878)", "T3 sequence (P51878 whole entry)": "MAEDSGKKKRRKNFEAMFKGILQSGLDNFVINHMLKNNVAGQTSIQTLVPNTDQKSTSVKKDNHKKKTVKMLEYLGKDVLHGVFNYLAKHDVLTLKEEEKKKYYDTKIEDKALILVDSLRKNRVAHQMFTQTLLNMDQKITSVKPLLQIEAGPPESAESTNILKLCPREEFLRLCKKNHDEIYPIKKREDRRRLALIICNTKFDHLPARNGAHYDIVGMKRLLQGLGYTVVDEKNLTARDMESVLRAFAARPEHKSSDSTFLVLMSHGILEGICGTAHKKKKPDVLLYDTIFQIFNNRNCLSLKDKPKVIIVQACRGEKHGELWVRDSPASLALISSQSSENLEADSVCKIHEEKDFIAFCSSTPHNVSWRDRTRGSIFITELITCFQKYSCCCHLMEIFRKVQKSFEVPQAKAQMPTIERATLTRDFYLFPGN", "assay": "Inhibition of human recombinant caspase-5 using AC-WEHD-AMC as substrate at Km after 20 mins by fluorescence assay", "outline": "as §1"}, "Caspase-6": {"target": "T4, Caspase-6 (Homo sapiens, UniProt P55212)", "T4 sequence (P55212 whole entry)": "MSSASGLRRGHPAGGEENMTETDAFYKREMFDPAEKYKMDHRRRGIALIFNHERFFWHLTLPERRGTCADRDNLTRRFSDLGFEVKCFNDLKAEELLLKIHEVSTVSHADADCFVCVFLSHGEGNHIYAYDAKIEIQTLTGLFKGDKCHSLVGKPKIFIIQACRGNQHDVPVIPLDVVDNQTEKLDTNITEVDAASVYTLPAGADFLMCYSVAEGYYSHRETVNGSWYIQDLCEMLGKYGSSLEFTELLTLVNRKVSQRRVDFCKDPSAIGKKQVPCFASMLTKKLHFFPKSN", "assay": "Inhibition of human recombinant caspase-6 using Ac-VEID-AMC as substrate at Km after 20 mins by fluorescence assay", "outline": "as §1"}, "Caspase-7": {"target": "T5, Caspase-7 (Homo sapiens, UniProt P55210)", "T5 sequence (P55210 whole entry)": "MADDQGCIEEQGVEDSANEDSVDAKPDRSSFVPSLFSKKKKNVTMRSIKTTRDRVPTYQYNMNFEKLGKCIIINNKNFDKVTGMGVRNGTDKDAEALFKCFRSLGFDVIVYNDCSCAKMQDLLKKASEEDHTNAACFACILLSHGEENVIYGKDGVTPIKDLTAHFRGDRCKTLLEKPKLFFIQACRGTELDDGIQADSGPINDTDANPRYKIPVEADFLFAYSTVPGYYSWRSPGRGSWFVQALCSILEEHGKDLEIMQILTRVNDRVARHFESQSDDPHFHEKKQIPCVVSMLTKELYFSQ", "assay": "Inhibition of human recombinant caspase-7 using Ac-DEVD-AMC as substrate at Km after 20 mins by fluorescence assay", "outline": "as §1"}, "Caspase-8": {"target": "Caspase-8 (Homo sapiens, UniProt Q14790)", "sequence (Q14790 217-374 limits assumed)": "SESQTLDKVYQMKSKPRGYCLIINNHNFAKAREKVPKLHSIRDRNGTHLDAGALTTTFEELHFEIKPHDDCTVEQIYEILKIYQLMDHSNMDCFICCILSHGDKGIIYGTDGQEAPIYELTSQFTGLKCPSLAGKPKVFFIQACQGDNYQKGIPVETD", "sequence (Q14790 385-479 limits assumed)": "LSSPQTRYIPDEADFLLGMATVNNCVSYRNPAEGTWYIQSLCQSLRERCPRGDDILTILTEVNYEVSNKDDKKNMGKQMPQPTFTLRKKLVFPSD", "assay": "Inhibition of human recombinant caspase-8 using Ac-IETD-AMC as substrate at Km after 20 mins by fluorescence assay", "outline": "as §1"}, "Caspase-1 [6]": {"target": "T1, Caspase-1", "assay": "Inhibition of caspase-1 in human monocyte-derived macrophages assessed as decrease in LPS-induced IL-1beta secretion after 24 hrs by sandwich immunoassay", "outline": "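Cryopreserved human peripheral blood monocytes are cultured 10 days at 37 °C in RPMI with 10% heat-inactivated FBS and 100 ng/mL GM-CSF to give M1 macrophages. Cells are then stimulated with LPS 10 µg/mL plus IFNγ 20 ng/mL and treated with compound serial dilutions (10000–0.04 nM, 0.1% DMSO).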"}, "[7]": {"assay": "Cmax in mouse dermis at 0.1 umol/cm'2 administered topically", "format": "ADME, tissue-based", "details": "topical or ocular", "outline": "(§2)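 Mouse PK after one topical application of 0.1 μmol/cm², given as a 10 mM solution in PG/EtOH 3/7. Cmax is reported in μM for dermis and for plasma.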"}, "[8]": {"assay": "Cmax in mouse plasma at 0.1 umol/cm'2 administered topically", "details": "topical or ocular", "outline": "as §2"}, "[9]": {"assay": "Drug uptake in human dermis at 0.2 umol/cm'2 administered topically", "format": "ADME, tissue-based", "details": "topical_or_ocular, read-out: Drug uptake", "outline": "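Cryogenically preserved human skin explant given one topical application of 0.2 μmol/cm² from a 40 mM PG/EtOH 3/7 solution. Dermis concentration is reported in μM.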"}, "[10]": {"assay": "Intrinsic clearance in human hepatocytes assessed per 10^6 cells", "format": "ADME, cell-based, Hepatocyte", "details": "read-out: CLH"}}, "note": "pIC50: −log10 of the molar value."}
{"smiles": "Cc1cc(Nc2ccc3ccccc3c2)ccc1C(=O)Nc1cn(C(C)C)c(=O)n(C2(C(=O)N[C@H]3CC(=O)OC3O)CC2)c1=O", "note": "(stereo not given in full)", "values": [{"measurement": "pIC50", "setting": "Caspase-1 [1]", "result": 8.01}, {"measurement": "chromatographic logD", "setting": "[2]", "result": 3.7}, {"measurement": "pIC50", "setting": "Caspase-1 [3]", "result": 7.42}, {"measurement": "remaining at 2191.5 h", "setting": "[4]", "result": 100, "unit": "%"}, {"measurement": "Activity", "setting": "[5]", "result": "Non-Toxic"}, {"measurement": "pIC50", "setting": "Caspase-3", "result": "< 5.00"}, {"measurement": "pIC50", "setting": "Caspase-5", "result": 5.53}, {"measurement": "pIC50", "setting": "Caspase-6", "result": "< 5.00"}, {"measurement": "pIC50", "setting": "Caspase-7", "result": "< 5.00"}, {"measurement": "pIC50", "setting": "Caspase-8", "result": "< 5.00"}, {"measurement": "pIC50", "setting": "Caspase-1 [6]", "result": 6.80}, {"measurement": "Cmax", "setting": "[7]", "result": 4.2, "unit": "µM"}, {"measurement": "Cmax", "setting": "[8]", "result": 0.0013, "unit": "µM"}, {"measurement": "concentration", "setting": "[9]", "result": 4.5, "unit": "µM"}, {"measurement": "hepatocyte CLint", "setting": "[10]", "result": 9.8, "unit": "µL/min/1e6 cells"}]}
